Assay results reported in ChEMBL document CHEMBL1629571, “High prevalence of plasmid-mediated quinolone resistance determinants qnr, aac(6')-Ib-cr, and qepA among ceftiofur-resistant Enterobacteriaceae isolates from companion and food-producing animals” (2009).
Converted amounts (≈) assume the structure as drawn.

Columns and labels:
Klebsiella pneumoniae [1] = test: Antimicrobial activity against Klebsiella pneumoniae D10 expressing aac(6')-Ib-cr, qnrB4, CTX-M-1G and DHA-1 genes by Etest; type: functional
Escherichia coli [2] = test: Antimicrobial activity against Escherichia coli J53 transformed with pHND1 carrying DHA-1 gene by Etest; type: functional
Escherichia coli [3] = test: Antimicrobial activity against Escherichia coli J53 transformed with pHND2 carrying qnrB6 and CTX-M-9G genes by Etest; type: functional
Citrobacter freundii [4] = test: Antimicrobial activity against Citrobacter freundii D26 expressing qnrB6 and CTX-M-9G genes by Etest; type: functional
Escherichia coli [5] = test: Antimicrobial activity against Escherichia coli Du19 expressing qnrB6 and CTX-M-9G genes by Etest; type: functional
Escherichia coli [6] = test: Antimicrobial activity against Escherichia coli J53 transformed with pHNDU1 carrying qnrB6 gene by Etest; type: functional
Escherichia coli [7] = test: Antimicrobial activity against Escherichia coli PA11 expressing aac(6')-Ib-cr, qnrS1 and qepA genes by Etest; type: functional
Klebsiella pneumoniae [8] = test: Antimicrobial activity against Klebsiella pneumoniae D10 expressing aac(6')-Ib-cr, qnrB4, CTX-M-1G and DHA-1 genes by agar dilution method; type: functional
Citrobacter freundii [9] = test: Antimicrobial activity against Citrobacter freundii D26 expressing qnrB6 and CTX-M-9G genes by agar dilution method; type: functional
Method in brief: (§1)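 Agar dilution MICs per CLSI guidelines, with E. coli ATCC 25922 as the quality-control strain. Isolates were ceftiofur-resistant (MIC ≥ 8 μg/ml) Enterobacteriaceae from diseased companion or food-producing animals in Guangdong, China. They were identified biochemically and with Biolog Microlog, and PMQR and β-lactamase genes were typed by PCR and sequencing.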

Escherichia coli [10] = test: Antimicrobial activity against Escherichia coli Du19 expressing qnrB6 and CTX-M-9G genes by agar dilution method; type: functional; method in brief: as §1
Escherichia coli [11] = test: Antimicrobial activity against Escherichia coli PA11 expressing aac(6')-Ib-cr, qnrS1 and qepA genes by agar dilution method; type: functional; method in brief: as §1
Escherichia coli [12] = test: Antimicrobial activity against Escherichia coli J53 by agar dilution method; type: functional
Escherichia coli [13] = test: Antimicrobial activity against Escherichia coli J53 transformed with pHND1 carrying DHA-1 gene by agar dilution method; type: functional
Method in brief: (§2)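 Transconjugants came from liquid mating of qnr-positive donors into E. coli J53Azi^r. They were selected on tryptic soy agar with sodium azide (100 μg/ml) plus sulfamethoxazole (300 μg/ml) or ampicillin (100 μg/ml). MICs were determined by CLSI agar dilution, with E. coli ATCC 25922 as the quality control strain.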

Escherichia coli [14] = test: Antimicrobial activity against Escherichia coli J53 transformed with pHND2 carrying qnrB6 and CTX-M-9G genes by agar dilution method
Escherichia coli [15] = test: Antimicrobial activity against Escherichia coli J53 transformed with pHND3 carrying qnrB6 gene by agar dilution method; type: functional; method in brief: as §2
Escherichia coli [16] = test: Antimicrobial activity against Escherichia coli J53 transformed with pHNDU1 carrying qnrB6 gene by agar dilution method; type: functional; method in brief: as §2
Escherichia coli [17] = test: Antimicrobial activity against Escherichia coli J53 transformed with pHNPA1 carrying qnrB6 gene by agar dilution method
Klebsiella pneumoniae [18] = test: Antimicrobial activity against Klebsiella pneumoniae D24 expressing qnrB6 and CTX-M-9G genes by agar dilution method
Klebsiella pneumoniae [19] = test: Antimicrobial activity against Klebsiella pneumoniae C1 expressing aac(6')-Ib-cr gene by agar dilution method
Klebsiella pneumoniae [20] = test: Antimicrobial activity against Klebsiella pneumoniae C7 expressing aac(6')-Ib-cr gene by agar dilution method
Escherichia coli [21] = test: Antimicrobial activity against Escherichia coli D71 expressing qepA, CTX-M-1G and CTX-M-9G genes by agar dilution method
Escherichia coli [22] = test: Antimicrobial activity against Escherichia coli P498 expressing qnrS1 gene by agar dilution method
Escherichia coli [23] = test: Antimicrobial activity against Escherichia coli Chi197 expressing aac(6')-Ib-cr and CTX-M-9G genes by agar dilution method
Escherichia coli [24] = test: Antimicrobial activity against Escherichia coli PA09 expressing aac(6')-Ib-cr gene by agar dilution method
Escherichia coli [25] = test: Antimicrobial activity against Escherichia coli PA14 expressing aac(6')-Ib-cr and qepA genes by agar dilution method
Klebsiella pneumoniae [26] = test: Antimicrobial activity against Klebsiella pneumoniae D24 expressing aac(6')-Ib-cr and CTX-M-9G genes by Etest

Molecule | MIC (Klebsiella pneumoniae [8]) [mg/L] | MIC (Citrobacter freundii [9]) [mg/L] | MIC (Escherichia coli [10]) [mg/L] | MIC (Escherichia coli [11]) [mg/L] | MIC (Escherichia coli [12]) [mg/L] | MIC (Escherichia coli [13]) [mg/L] | MIC (Escherichia coli [14]) [mg/L] | MIC (Escherichia coli [15]) [mg/L] | MIC (Escherichia coli [16]) [mg/L] | MIC (Escherichia coli [17]) [mg/L] | MIC (Klebsiella pneumoniae [18]) [mg/L] | also measured
C[C@H]1COc2c(N3CCN(C)CC3)c(F)cc3c(=O)c(C(=O)O)cn1c23.C[C@H]1COc2c(N3CCN(C)CC3)c(F)cc3c(=O)c(C(=O)O)cn1c23.O [LEVOFLOXACIN] | – | – | – | – | – | – | – | – | – | – | – | MIC (Klebsiella pneumoniae [1]): 16 mg/L; MIC (Escherichia coli [2]): 0.25 mg/L; MIC (Escherichia coli [3]): 0.25 mg/L; MIC (Citrobacter freundii [4]): 2 mg/L; MIC (Escherichia coli [5]): 16 mg/L; MIC (Escherichia coli [6]): 2 mg/L; MIC (Escherichia coli [7]): 128 mg/L
CO/N=C(\C(=O)N[C@@H]1C(=O)N2C(C(=O)O)=C(COC(C)=O)CS[C@H]12)c1csc(N)n1 [CEFOTAXIME] | 128 (≈ 281 µM) | 64 (≈ 141 µM) | 128 (≈ 281 µM) | 16 (≈ 35.1 µM) | 0.06 (≈ 0.132 µM) | 0.125 (≈ 0.274 µM) | 32 (≈ 70.3 µM) | 0.06 (≈ 0.132 µM) | 1 (≈ 2.2 µM) | 0.5 (≈ 1.1 µM) | 64 (≈ 141 µM) | –
CC1(C)S[C@@H]2[C@H](NC(=O)[C@H](N)c3ccccc3)C(=O)N2[C@H]1C(=O)O [AMPICILLIN] | > 128 | > 128 | > 128 | > 256 | – | > 128 | > 128 | > 128 | 64 (≈ 183 µM) | > 256 | > 128 | –
GENTAMICIN | > 128 | > 128 | > 128 | > 256 | 0.125 | > 128 | – | 16 | > 128 | – | – | –
Cc1cc(NS(=O)(=O)c2ccc(N)cc2)no1 [SULFAMETHOXAZOLE] | > 256 | > 256 | > 256 | > 256 | 16 (≈ 63.2 µM) | > 256 | > 256 | 4 (≈ 15.8 µM) | 128 (≈ 505 µM) | > 256 | > 256 | –
CO/N=C(\C(=O)N[C@@H]1C(=O)N2C(C(=O)O)=C(CSC(=O)c3ccco3)CS[C@H]12)c1csc(N)n1 [CEFTIOFUR] | 128 (≈ 244 µM) | 128 (≈ 244 µM) | 128 (≈ 244 µM) | > 128 | 0.25 (≈ 0.477 µM) | 0.5 (≈ 0.955 µM) | 64 (≈ 122 µM) | 0.25 (≈ 0.477 µM) | 0.25 (≈ 0.477 µM) | 0.5 (≈ 0.955 µM) | > 128 | –
CC(C)(O/N=C(\C(=O)N[C@@H]1C(=O)N2C(C(=O)[O-])=C(C[n+]3ccccc3)CS[C@H]12)c1csc(N)n1)C(=O)O [CEFTAZIDIME] | 128 (≈ 234 µM) | 1 (≈ 1.83 µM) | 16 (≈ 29.3 µM) | 32 (≈ 58.5 µM) | 0.125 (≈ 0.229 µM) | 0.25 (≈ 0.457 µM) | 1 (≈ 1.83 µM) | 0.125 (≈ 0.229 µM) | 0.5 (≈ 0.915 µM) | 1 (≈ 1.83 µM) | 2 (≈ 3.66 µM) | –
CO/N=C(\C(=O)N[C@@H]1C(=O)N2C(C(=O)[O-])=C(C[n+]3cccc4c3CCCC4)CS[C@H]12)c1csc(N)n1 [CEFQUINOME] | 64 (≈ 121 µM) | 64 (≈ 121 µM) | 32 (≈ 60.5 µM) | 64 (≈ 121 µM) | 0.06 (≈ 0.114 µM) | 0.06 (≈ 0.114 µM) | 8 (≈ 15.1 µM) | 0.06 (≈ 0.114 µM) | 0.25 (≈ 0.473 µM) | 0.25 (≈ 0.473 µM) | 64 (≈ 121 µM) | –
O=C(N[C@H](CO)[C@H](O)c1ccc([N+](=O)[O-])cc1)C(Cl)Cl [CHLORAMPHENICOL] | > 128 | 64 (≈ 198 µM) | > 128 | > 256 | 8 (≈ 24.8 µM) | > 128 | > 128 | 8 (≈ 24.8 µM) | > 128 | – | > 128 | –
NCC[C@H](O)C(=O)N[C@@H]1C[C@H](N)[C@@H](O[C@H]2O[C@H](CN)[C@@H](O)[C@H](O)[C@H]2O)[C@H](O)[C@H]1O[C@H]1O[C@H](CO)[C@@H](O)[C@H](N)[C@H]1O [AMIKACIN] | > 128 | > 128 | > 128 | > 256 | 0.5 (≈ 0.854 µM) | > 128 | 0.5 (≈ 0.854 µM) | 1 (≈ 1.71 µM) | > 128 | 0.25 (≈ 0.427 µM) | 2 (≈ 3.42 µM) | –
CCn1cc(C(=O)O)c(=O)c2ccc(C)nc21 [NALIDIXIC ACID] | > 128 | 128 (≈ 551 µM) | > 128 | > 128 | 4 (≈ 17.2 µM) | 16 (≈ 68.9 µM) | 16 (≈ 68.9 µM) | 4 (≈ 17.2 µM) | 64 (≈ 276 µM) | 32 (≈ 138 µM) | 64 (≈ 276 µM) | –
O=C(O)c1cn(C2CC2)c2cc(N3CCNCC3)c(F)cc2c1=O [CIPROFLOXACIN] | – | 4 (≈ 12.1 µM) | 64 (≈ 193 µM) | > 128 | – | – | – | – | – | – | 2 (≈ 6.04 µM) | MIC (Klebsiella pneumoniae [19]): 8 mg/L (≈ 24.1 µM); MIC (Klebsiella pneumoniae [20]): 8 mg/L (≈ 24.1 µM); MIC (Escherichia coli [21]): 64 mg/L (≈ 193 µM); MIC (Escherichia coli [22]): 64 mg/L (≈ 193 µM); MIC (Escherichia coli [23]): 64 mg/L (≈ 193 µM); MIC (Escherichia coli [24]): 64 mg/L (≈ 193 µM); MIC (Escherichia coli [25]): > 128 mg/L; MIC (Klebsiella pneumoniae [26]): 2 mg/L (≈ 6.04 µM); MIC (Citrobacter freundii [4]): 4 mg/L (≈ 12.1 µM); MIC (Escherichia coli [7]): > 128 mg/L
COc1cc(Cc2cnc(N)nc2N)cc(OC)c1OC [TRIMETHOPRIM] | > 256 | > 256 | > 256 | > 256 | 0.25 (≈ 0.861 µM) | > 256 | > 256 | > 256 | 0.5 (≈ 1.72 µM) | > 256 | > 256 | –
